A selection: hits, their analogues and other compounds. The true share with any hit is near 2.3%.
TRPC6 inhibitor: mouse TRPC6 channel inhibition; Q61143; HEK293-TRPC6, membrane potential dye, ACh-evoked depolarization; hits give low values; B-score at 10 µM; hit rate 1.1% among 310,000; AID 2553;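 active = B-score under library mean minus 3 SD, initial fluorescence not abnormally high, positive integrated signal ratio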;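 note: B-score derived from integrated fluorescence ratio over the kinetic read; more negative B-score means stronger inhibition of depolarization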
Target sequence (Q61143 whole entry, looked up): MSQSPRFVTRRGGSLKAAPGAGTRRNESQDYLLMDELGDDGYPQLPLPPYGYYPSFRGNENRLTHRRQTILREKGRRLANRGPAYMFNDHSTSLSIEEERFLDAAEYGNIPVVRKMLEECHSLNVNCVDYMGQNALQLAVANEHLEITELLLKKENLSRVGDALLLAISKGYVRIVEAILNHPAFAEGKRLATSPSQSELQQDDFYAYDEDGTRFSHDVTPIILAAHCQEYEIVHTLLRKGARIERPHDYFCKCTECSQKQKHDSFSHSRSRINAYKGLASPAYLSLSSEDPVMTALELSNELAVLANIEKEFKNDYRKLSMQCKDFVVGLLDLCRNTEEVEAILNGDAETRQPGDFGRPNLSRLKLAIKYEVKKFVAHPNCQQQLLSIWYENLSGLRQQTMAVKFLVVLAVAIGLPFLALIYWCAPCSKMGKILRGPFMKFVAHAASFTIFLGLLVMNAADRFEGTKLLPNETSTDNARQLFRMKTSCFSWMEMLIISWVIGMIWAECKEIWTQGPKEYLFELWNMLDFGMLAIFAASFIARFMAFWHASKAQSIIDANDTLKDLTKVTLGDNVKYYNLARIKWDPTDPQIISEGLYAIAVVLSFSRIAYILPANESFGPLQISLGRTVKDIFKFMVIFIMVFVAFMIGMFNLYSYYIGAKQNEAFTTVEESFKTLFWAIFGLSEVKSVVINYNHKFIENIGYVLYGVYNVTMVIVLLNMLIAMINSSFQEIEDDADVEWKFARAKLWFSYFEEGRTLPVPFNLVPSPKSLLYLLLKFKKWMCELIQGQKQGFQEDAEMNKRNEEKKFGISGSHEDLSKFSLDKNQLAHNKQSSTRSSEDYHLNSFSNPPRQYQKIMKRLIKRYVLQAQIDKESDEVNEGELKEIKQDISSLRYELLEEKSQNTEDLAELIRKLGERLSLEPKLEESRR
TRPC6 act: mouse TRPC6 channel activation. hit rate 0.13% among 310,000. Q61143. AID 2550. B-score at 10 µM. HEK293-TRPC6 membrane potential dye fluorescence; hits give high values;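 active = B-score of the integrated fluorescence ratio above library mean plus 3 SD, and starting fluorescence ratio within library mean plus 5 SD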;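 note: higher score means more depolarization so channel activation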
TRPC4 act: TRPC4 (mouse) channel activation. Q9QUQ5. HEK293 TRPC4beta/mu-opioid, Fluo4 calcium fluorescence; hits give high values. B-score at 10 µM. hit rate 0.49% among 310,000. AID 2237;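 active = B-score above 5 SD of library B-scores, and initial fluorescence ratio not above library mean plus 5 SD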;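 note: positive B-score marks a calcium rise read as TRPC4 activation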
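Test system: HEK293 cells stably co-expressing mouse TRPC4beta and mu-opioid receptor | Schedule: Fluo4 dye loading 45 min at room temperature, 110 s recording | Measured by: Kinetic Fluo4 calcium fluorescence, 5 s baseline at 1 Hz | Evaluation: B score of integrated ratio | Controls: Buffer (low) and maximal DAMGO (high)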
TRPC4 block: blocks the mouse TRPC4 cation channel; Q9QUQ5; B-score at 10 µM; HEK293 TRPC4beta/mu-opioid, DAMGO-evoked Fluo4 calcium flux; hits give low values; hit rate 0.39% among 300,000;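 active = B-score over 3 SD under the library average, no early fluorescence shift, positive overall ratio signal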
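Assay system: HEK293 cells with stable TRPC4beta plus mu-opioid receptor expression. Dosing: single dose. Measured by: Fluo4 Ca2+ flux fluorescence. Also added: DAMGO in two steps, submaximal then maximal. Read-out: B score from integrated Fluo4 fluorescence ratio.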
TRPC4 PAM: allosteric potentiators of mouse TRPC4 channel; HEK293 TRPC4beta/mu-opioid, DAMGO EC20, Fluo-4 Ca2+ flux; hits give high values; B-score at 10 µM; hit rate 0.42% among 310,000; AID 2227;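 active = B-score of calcium response area above 5 SD of library B-scores, with initial fluorescence ratio within 5 SD of library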;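 note: B-score of integrated fluorescence ratio over time as area under calcium response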
TRPC4 sel inh 2: second check of whether TRPC6 inhibitors also affect mouse TRPC4 | hit rate 42% among 920 | inhibition, % at 10 µM | shares compounds with TRPC6 inhibitor | HEK293 TRPC4/MOR, membrane potential dye fluorescence; channel activated by saturating DAMGO dose;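 active = compounds whose fluorescence signal differed from control wells by over 3 SD, either direction, in both duplicate plates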
TRPC4 spec: selectivity of TRPC6 inhibitors: effect on mouse TRPC4; shares compounds with TRPC6 inhibitor; HEK293 TRPC4/mu-opioid, membrane potential fluorescence; activity change, negative = inhibition, % at 10 µM; hit rate 61% among 920;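 active = rise or fall in signal beyond 3 SD of buffer-only wells in both replicate plates, either sign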;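 note: integrated kinetic ratio of fluorescence range over baseline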
HEK293 MPD ctr 2-1: parental HEK293 nonspecific activity of TRPC6 inhibitors, second screen | shares compounds with TRPC6 inhibitor | parental HEK293 membrane potential dye fluorescence; maximal acetylcholine challenge after compound addition | signal change vs control, % at 10 µM | hit rate 31% among 920;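 active = membrane potential signal moving either way by over 3 SD of the maximum-effect control, in both duplicate plates, meaning non-specific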
HEK293 MPD ctr-1: counter-screen for TRPC6 inhibitors: effect in parental HEK293 cells. AID 2780. parental HEK293 membrane potential dye fluorescence. hit rate 60% among 920. membrane potential signal change, % at 10 µM. shares compounds with TRPC6 inhibitor;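 active = membrane potential signal shifting up or down by more than 3 SD of buffer-only wells, on both duplicate plates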
HEK293 MPD ctr-2: counter-screen for TRPC6 modulators: effect in parental HEK293 cells. shares compounds with TRPC6 inhibitor. membrane potential dye fluorescence. membrane potential signal change, % at 10 µM. hit rate 51% among 2,400;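 active = membrane potential signal moves up or down beyond 5 SD from buffer-only wells, on both duplicate plates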
HEK293 MPD ctr 2-2: second counter-screen for TRPC6 modulators: effect in parental HEK293 cells | shares compounds with TRPC6 inhibitor | membrane potential dye fluorescence; after compound, maximal acetylcholine stimulation | inhibition, % at 10 µM | hit rate 14% among 2,400;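 active = membrane potential signal drops by more than 5 SD from the mean control signal, in both duplicate plates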;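 note: plate controls were acetylcholine ECmax control wells for no effect and buffer only wells for full effect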
TRPC4/MOR mod: mouse TRPC4 off-target activity of TRPC6 modulators | shares compounds with TRPC6 inhibitor | HEK293 TRPC4/mu-opioid, membrane potential fluorescence | percent change from control (negative = decrease, positive = increase), % at 10 µM | hit rate 69% among 2,400 | AID 488927;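 active = membrane potential signal moved up or down beyond 5 SD of buffer control wells, in both duplicate plates, actives on both sides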;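 note: plate controls were assay buffer wells for no effect and DAMGO maximal-effect wells for full effect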
TRPC4 ctr inh 2: second selectivity test of TRPC6 modulators against mouse TRPC4; shares compounds with TRPC6 inhibitor; HEK293 TRPC4/mu-opioid, membrane potential dye fluorescence; stimulated with maximal-effect DAMGO; inhibition, % at 10 µM; hit rate 55% among 2,400;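 active = drop in membrane potential signal beyond 5 SD of the control wells in both duplicate plates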;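 note: TRPC4 counter screen for TRPC6 hits run under conditions tuned for TRPC6 not TRPC4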
TRPC6 block conf: mouse TRPC6 inhibitor confirmation. shares compounds with TRPC6 inhibitor. HEK293-TRPC6, membrane potential dye, ACh-evoked depolarization. inhibition, % at 10 µM. hit rate 43% among 3,300;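 active = fluorescence ratio falls more than 5 SD below the full-stimulation control mean, in both duplicate runs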;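 note: integrated fluorescence ratio of peak minus minimum over baseline after agonist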
TRPC6 act confirm: confirmation of mouse TRPC6 activators; activation, % at 10 µM; shares compounds with TRPC6 inhibitor; hit rate 11% among 2,800; AID 488961; HEK293-TRPC6 membrane potential dye fluorescence, FDSS;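 active = ratio signal rise beyond 5 SD above unstimulated control wells' mean, seen in both duplicate runs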;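 note: plate controls were buffer EC0 wells for no effect and acetylcholine ECmax response for full effect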
* marks the source's active call; other numbers are inactive results.

How did COc1ccc(C(=O)N(c2ccccc2)C2C=CS(=O)(=O)C2)cc1 (stereo not given) do in these assays?
TRPC6 inhibitor: inactive; TRPC6 act: inactive; TRPC4 act: inactive; TRPC4 block: inactive; TRPC4 PAM: inactive

Results for CCOC(=O)/C(=C/c1ccc(N2CCC(c3ccccc3)=N2)cc1)C(C)=O ?
TRPC6 inhibitor: inactive; TRPC6 act: 14*; TRPC4 act: inactive; TRPC4 block: inactive; TRPC4 PAM: inactive; HEK293 MPD ctr-2: 582.5%*; HEK293 MPD ctr 2-2: inactive; TRPC4/MOR mod: 51.0%*; TRPC4 ctr inh 2: inactive; TRPC6 block conf: inactive; TRPC6 act confirm: 43.0%*

What do the screens show for `CC1Cc2ccccc2N1C(=O)c1ccc(N2CCCC2)c([N+](=O)[O-])c1` (stereo not given)?
TRPC6 inhibitor: inactive; TRPC6 act: inactive; TRPC4 act: inactive; TRPC4 block: inactive; TRPC4 PAM: inactive

How did Cc1cc(C)n2nc(CNS(=O)(=O)c3cccc([N+](=O)[O-])c3)nc2n1 do in these assays?
TRPC6 inhibitor: inactive; TRPC6 act: inactive; TRPC4 act: inactive; TRPC4 block: inactive; TRPC4 PAM: inactive

How did Cc1ccc(NC2(C#N)C(=O)Nc3ccccc32)cc1C (stereo not given) do in these assays?
TRPC6 inhibitor: inactive; TRPC6 act: inactive; TRPC4 act: inactive; TRPC4 block: inactive; TRPC4 PAM: inactive

Results for Cc1ccc(S(=O)(=O)N2CCN(Cc3ccco3)CC2)c(C)c1 ?
TRPC6 inhibitor: inactive; TRPC6 act: inactive; TRPC4 act: inactive; TRPC4 block: inactive; TRPC4 PAM: inactive

What do the screens show for `CN1CCN(C2CCN(S(=O)(=O)c3ccc(C(C)(C)C)cc3)CC2)CC1`?
TRPC6 inhibitor: inactive; TRPC6 act: 13.4*; TRPC4 act: inactive; TRPC4 block: inactive; TRPC4 PAM: inactive; HEK293 MPD ctr-2: 193.0%*; HEK293 MPD ctr 2-2: inactive; TRPC4/MOR mod: 32.5%*; TRPC4 ctr inh 2: inactive; TRPC6 block conf: inactive; TRPC6 act confirm: 104.0%*

How did CSc1nc(SCCN(C)C)c2c3c(sc2n1)COC(C)(C)C3 do in these assays?
TRPC6 inhibitor: inactive; TRPC6 act: inactive; TRPC4 act: inactive; TRPC4 block: inactive; TRPC4 PAM: inactive

Results for Cn1cc(CN2CCN(c3ccccc3)CC2)c2ccccc21 ?
TRPC6 inhibitor: -5.55*; TRPC6 act: inactive; TRPC4 act: inactive; TRPC4 block: inactive; TRPC4 PAM: inactive; HEK293 MPD ctr-2: inactive; HEK293 MPD ctr 2-2: inactive; TRPC4/MOR mod: 12.0%*; TRPC4 ctr inh 2: 43.0%*; TRPC6 block conf: inactive; TRPC6 act confirm: inactive

What do the screens show for `Cn1c(=O)c2c([nH]c(=S)n2Cc2ccc(Cl)cc2)n(C)c1=O`?
TRPC6 inhibitor: inactive; TRPC6 act: inactive; TRPC4 act: inactive; TRPC4 block: inactive; TRPC4 PAM: inactive

What do the screens show for `CCOC(=O)c1cnc2ccc(OCC)cc2c1NCc1cccnc1`?
TRPC6 inhibitor: inactive; TRPC6 act: inactive; TRPC4 act: inactive; TRPC4 block: inactive; TRPC4 PAM: inactive

What do the screens show for `N#CC1=C(N)Oc2cc(N)ccc2C1c1ccc(Cl)cc1` (stereo not given)?
TRPC6 inhibitor: inactive; TRPC6 act: 11.8*; TRPC4 act: inactive; TRPC4 block: inactive; TRPC4 PAM: inactive; HEK293 MPD ctr-2: inactive; HEK293 MPD ctr 2-2: inactive; TRPC4/MOR mod: inactive; TRPC4 ctr inh 2: inactive; TRPC6 block conf: inactive; TRPC6 act confirm: inactive

Results for O=C1C(=O)c2c(C(=O)c3ccccc3)coc2-c2ccccc21 ?
TRPC6 inhibitor: -6.2*; TRPC6 act: inactive; TRPC4 act: inactive; TRPC4 block: inactive; TRPC4 PAM: inactive; HEK293 MPD ctr-2: -79.5%*; HEK293 MPD ctr 2-2: inactive; TRPC4/MOR mod: -18.5%*; TRPC4 ctr inh 2: 71.5%*; TRPC6 block conf: 60.5%*; TRPC6 act confirm: inactive

How did CN1CCc2c(sc3c2c(=O)n(-c2cccc(Cl)c2)c2nncn32)C1 do in these assays?
TRPC6 inhibitor: -5.52*; TRPC6 act: inactive; TRPC4 act: inactive; TRPC4 block: inactive; TRPC4 PAM: inactive; HEK293 MPD ctr-2: inactive; HEK293 MPD ctr 2-2: inactive; TRPC4/MOR mod: 7.0%*; TRPC4 ctr inh 2: inactive; TRPC6 block conf: inactive; TRPC6 act confirm: inactive

What do the screens show for `O=C(C1COc2ccccc2O1)N1CCN(c2nc3ccccc3s2)CC1` (stereo not given)?
TRPC6 inhibitor: inactive; TRPC6 act: inactive; TRPC4 act: inactive; TRPC4 block: inactive; TRPC4 PAM: inactive

How did O=C(CN1C(=O)C2CCCCC2C1=O)N1CCN(c2ncccn2)CC1 (stereo not given) do in these assays?
TRPC6 inhibitor: inactive; TRPC6 act: inactive; TRPC4 act: inactive; TRPC4 block: inactive; TRPC4 PAM: inactive

What do the screens show for `CCOc1ccc(Nc2cc(C)nc3c(C)cccc23)cc1`?
TRPC6 inhibitor: -5.49*; TRPC6 act: inactive; TRPC4 act: inactive; TRPC4 block: inactive; TRPC4 PAM: inactive; HEK293 MPD ctr-2: -86.0%*; HEK293 MPD ctr 2-2: inactive; TRPC4/MOR mod: -22.5%*; TRPC4 ctr inh 2: 52.5%*; TRPC6 block conf: 43.0%*; TRPC6 act confirm: inactive

How did O=S(=O)(Nc1nc(-c2ccccc2)cs1)c1cccc(C(F)(F)F)c1 do in these assays?
TRPC6 inhibitor: inactive; TRPC6 act: inactive; TRPC4 act: inactive; TRPC4 block: inactive; TRPC4 PAM: inactive

Screening data from PubChem.
